Among the data in ChEMBL document CHEMBL1944532, “Synthesis and evaluation of anticancer activity of some novel 6-aryl-2-(p-sulfamylphenyl)-pyridazin-3(2H)-ones” (Eur J Med Chem, 2012) are GI50 values, retold here.

What is called GI50 is the concentration that inhibits growth by half.

Test [1] has as its system NCI-H522. Description: Cytotoxicity against human NCI-H522 cells after 48 hrs by SRB assay. The class given is functional. The following applies: NCI-H522, 48 h, read-out: GI50. In outline: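 NCI five-dose screen on the ~60-line human tumor panel. Cells grown in RPMI-1640 with 5% fetal calf serum and 2 mM L-glutamine, seeded at line-dependent density and preincubated 24 h. Compound added from DMSO at 10-fold dilutions from 10^-4 to 10^-8 M, continuous exposure 48 h. Growth read by sulforhodamine B protein stain. GI50, TGI and LC50 derived per line.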
For orientation: Sulforhodamine B stains cellular protein and so reports cell mass.

The test system of test [2] is SR. Description: Cytotoxicity against human SR cells after 48 hrs by SRB assay. The class given is functional. Particulars: read-out: GI50. In outline: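 NCI 60-cell-line five-dose screen. Cells were grown in 1640 medium with 5% fetal calf serum and 2 mM L-glutamine, with inoculum density set by cell line, and pre-incubated 24 h. Compound in DMSO was added at 10^-4 to 10^-8 M (10-fold steps) with 48 h continuous exposure. Growth was read by SRB protein assay, and GI50, TGI and LC50 were derived from dose-response.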

Consider `O=c1[nH]cc(F)c(=O)[nH]1` [FLUOROURACIL], for which the concentration for 50% growth inhibition (GI50) was found to be 7.28 µM in test [1] and 0.0238 µM in test [2].
